Test results taken from ChEMBL document CHEMBL1240447, “Synthesis and bioactivity of sphingosine kinase inhibitors and their novel aspirinyl conjugated analogs” (Eur J Med Chem, 2010).
The source made the active and inactive calls. The rule behind the calls is not given here.

Key:
[1] = Cytotoxicity against human U87MG cells after 72 hrs by SRB assay; type: functional, cell-based, U-87MG ATCC; conditions: U-87 MG
HeLa = experiment: Cytotoxicity against human HeLa cells after 72 hrs by SRB assay; type: functional, cell-based
NCI-H460 = experiment: Cytotoxicity against human H460 cells after 72 hrs by SRB assay; type: functional, cell-based; conditions: NCI-H460, 72 h
NCI-H226 = experiment: Cytotoxicity against human NCI-H226 cells after 72 hrs by SRB assay; type: functional, cell-based; conditions: NCI-H226, 72 h
[2] = Cytotoxicity against human H441 cells after 72 hrs by SRB assay; type: functional, cell-based; conditions: NCI-H441, 72 h
A549 = experiment: Cytotoxicity against human A549 cells after 72 hrs by SRB assay; type: functional, cell-based; conditions: A549, 72 h
MDA-MB-231 = experiment: Cytotoxicity against human MDA-MB-231 cells after 72 hrs by SRB assay; type: functional, cell-based; conditions: MDA-MB-231, 72 h
MIA PaCa-2 = experiment: Cytotoxicity against human MIAPaCa2 cells after 72 hrs by SRB assay; type: functional, cell-based; conditions: MIA PaCa-2, 72 h
[3] = Cytotoxicity against human MCF10A cells after 72 hrs by SRB assay; type: cell-based; conditions: MCF-10A
MEF = experiment: Cytotoxicity against MEF after 72 hrs by SRB assay; type: cell-based; conditions: Mus musculus
Serum [4] = experiment: Metabolic stability of the compound in fetal bovine serum assessed as conversion of SKI-2 after 2 hrs by HPLC analysis; type: ADME, cell-free, Bos taurus; conditions: cattle
Summary of the method: (§1)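 Compound in DMSO, 1 mg/mL, added to 5 mL DMEM with 10% FBS (no cells) and shaken at 37 °C; samples at 0, 2, 16 and 72 h filtered and run on C18 HPLC; conjugate remaining and released parent SKI expressed as percentages of peak areas per time point.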

Serum [5] = experiment: Metabolic stability of the compound in fetal bovine serum assessed as conversion of SKI-2 after 16 hrs by HPLC analysis; type: ADME, cell-free, Bos taurus; conditions: cattle; summary of the method: as §1
Serum [6] = experiment: Metabolic stability of the compound in fetal bovine serum assessed as conversion of SKI-2 after 72 hrs by HPLC analysis; type: ADME, cell-free, Bos taurus; conditions: cattle; summary of the method: as §1
[7] = Metabolic stability of the compound in fetal bovine serum assessed as compound remaining after 72 hrs by HPLC analysis; type: ADME, cell-free, Bos taurus; conditions: cattle, read-out: Stability; summary of the method: as §1
[8] = Chemical stability of the compound assessed as compound remaining after 72 hrs by HPLC analysis; type: physicochemical
Summary of the method: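 Compound in DMSO, 1 mg/mL, added to 5 mL serum-free DMEM (no cells) and shaken at 37 °C; samples taken at 0, 2, 16 and 72 h, filtered and analyzed by C18 HPLC; percentages of parent and conjugate peak areas calculated per time point.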

[9] = target: Sphingosine kinase 1 (Homo sapiens) (UniProt Q9NYA1); experiment: Inhibition of Sphingosine kinase 1 in human HeLa cells at 1.25 uM pre-incubated for 24 hrs; type: cell-based
Summary of the method: (§2)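 HeLa cells preincubated 24 h with compound or DMSO; cytosol (100,000g supernatant) at 10 µg protein incubated with 50 µM D-erythro-sphingosine, 200 µM ATP plus [γ-32P]ATP in pH 7.4 Tris buffer, 30 min, 37 °C; S1P resolved by TLC and quantified by scintillation counting; triplicate.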

[10] = target: Sphingosine kinase 1 (Homo sapiens) (UniProt Q9NYA1); experiment: Inhibition of Sphingosine kinase 1 in human HeLa cells at >=5 uM pre-incubated for 24 hrs; type: cell-based; summary of the method: as §2
[11] = Half life in C3H-HEJ mouse serum at 60 mg/kg, ip up to 16 hrs by HPLC analysis; type: ADME, organism-based; design: dose 60 mg/kg, route intraperitoneal
Serum [12] = experiment: Metabolic stability of the compound in fetal bovine serum assessed as conversion of SKI-1 after 16 hrs by HPLC analysis; type: ADME, cell-free, Bos taurus; conditions: cattle; summary of the method: as §1

Sphingosine kinase 1 (Homo sapiens), sequence (Q9NYA1 whole entry): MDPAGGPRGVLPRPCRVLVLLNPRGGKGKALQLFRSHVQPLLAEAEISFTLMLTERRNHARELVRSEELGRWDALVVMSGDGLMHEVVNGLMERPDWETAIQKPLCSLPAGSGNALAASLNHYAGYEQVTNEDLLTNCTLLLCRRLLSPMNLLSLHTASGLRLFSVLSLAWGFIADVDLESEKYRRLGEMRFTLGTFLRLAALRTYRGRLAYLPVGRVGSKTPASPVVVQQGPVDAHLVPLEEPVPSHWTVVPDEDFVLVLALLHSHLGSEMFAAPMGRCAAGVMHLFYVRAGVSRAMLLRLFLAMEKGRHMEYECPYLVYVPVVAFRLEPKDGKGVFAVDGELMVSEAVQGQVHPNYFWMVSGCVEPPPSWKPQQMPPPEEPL

| Stability (Serum [4]) [%] | Stability (Serum [5]) [%] | Stability (Serum [6]) [%] | remaining at 72 h [7] [%] | Stability [8] | Activity [9] | Activity [10] | half-life [11] [h] | Stability (Serum [12]) [%] | SMILES | IC50 [1] [µM] | IC50 (HeLa) [µM] | IC50 (NCI-H460) [µM] | IC50 (NCI-H226) [µM] | IC50 [2] [µM] | IC50 (A549) [µM] | IC50 (MDA-MB-231) [µM] | IC50 (MIA PaCa-2) [µM] | IC50 [3] [µM] | IC50 (MEF) [µM] |
| --- | --- | --- | --- | --- | --- | --- | --- | --- | --- | --- | --- | --- | --- | --- | --- | --- | --- | --- | --- |
| – | – | – | – | – | – | – | – | – | Oc1ccc(Nc2nc(-c3ccc(Cl)cc3)cs2)cc1 | 10.7 | 9.1 | 9.2 | 8.6 | 8 | 7.8 | 8.2 | 7.7 | 14.5 | 8.9 |
| 15 | 50 | 75 | 25 | Stable | Active | Active | – | – | CC(=O)Oc1ccccc1C(=O)Oc1ccc(Nc2nc(-c3ccc(Cl)cc3)cs2)cc1 | 8.1 | 11.2 | 9.1 | 6.7 | 5.7 | 5.9 | 8.4 | 8.7 | 11.3 | 9.4 |
| – | – | – | – | – | – | – | 7 | – | O=C(N/N=C/c1c(O)ccc2ccccc12)c1cc(-c2ccc3ccccc3c2)n[nH]1 | 1 | 1 | 3.2 | 5.7 | 2 | 3.8 | 4.4 | 4.8 | 4.1 | 5 |
| – | – | – | – | Stable | Active | Active | 10 | 80 | CC(=O)Oc1ccccc1C(=O)Oc1ccc2ccccc2c1/C=N/NC(=O)c1cc(-c2ccc3ccccc3c2)n[nH]1 | 1.5 | 1 | 1.2 | 1.7 | 0.6 | 0.9 | 1.3 | 1.6 | 2.6 | 5.5 |
